# Measurements from ChEMBL document CHEMBL1240420, “Synthesis and biological evaluation of cinnamido linked pyrrolo[2,1-c][1,4]benzodiazepines as antimitotic agents” (Eur J Med Chem, 2010).
# Experiments:
# Format in all cases: functional
# HT-29 = experiment: Cytotoxicity against human HT-29 cells after 48 hrs by SRB assay; details: HT-29, 48 h
# NCI-H23 = experiment: Cytotoxicity against human NCI-H23 cells after 48 hrs by SRB assay; details: NCI-H23, 48 h
# RXF 393 = experiment: Cytotoxicity against human […] cells after 48 hrs by SRB assay; details: RXF 393, 48 h
# OVCAR-4 = experiment: Cytotoxicity against human OVCAR4 cells after 48 hrs by SRB assay; details: OVCAR-4, 48 h
# MCF7 = experiment: Cytotoxicity against human MCF7 cells after 48 hrs by SRB assay; details: MCF7, 48 h
# Summary of the method: (§1)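 Cells were grown in RPMI 1640 with 10% FBS and 2 mM L-glutamine, plated 24 h before dosing, then given continuous 48 h exposure at 0.1, 1, 10 and 100 µM in triplicate wells. Cells were fixed with cold TCA (10% final, 60 min, 4 °C), stained with 0.4% SRB in 1% acetic acid for 20 min, eluted with 10 mM Tris base, and read at 540/690 nm. GI50 was taken from [(Ti−Tz)/(C−Tz)]×100 = 50; three determinations were averaged.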
# MOLT-4 = experiment: Cytotoxicity against human MOLT4 cells after 48 hrs by SRB assay; details: MOLT-4, 48 h
# EKVX = experiment: Cytotoxicity against human EKVX cells after 48 hrs by SRB assay
# KM12 = experiment: Cytotoxicity against human KM12 cells after 48 hrs by SRB assay; details: KM12, 48 h
# SK-MEL-28 = experiment: Cytotoxicity against human SK-MEL-28 cells after 48 hrs by SRB assay; details: SK-MEL-28, 48 h
# M14 = experiment: Cytotoxicity against human M14 cells after 48 hrs by SRB assay; details: M14, 48 h
# HL-60(TB) = experiment: Cytotoxicity against human HL-60(TB) cells after 48 hrs by SRB assay; details: HL-60, 48 h
# SNB-75 = experiment: Cytotoxicity against human SNB75 cells after 48 hrs by SRB assay; details: SNB-75, 48 h
# HOP-92 = experiment: Cytotoxicity against human HOP92 cells after 48 hrs by SRB assay; details: HOP-92, 48 h
# SR = experiment: Cytotoxicity against human SR cells after 48 hrs by SRB assay
# CAKI-1 = experiment: Cytotoxicity against human Caki1 cells after 48 hrs by SRB assay; details: CAKI-1, 48 h
# U-251 = experiment: Cytotoxicity against human U251 cells after 48 hrs by SRB assay; details: U-251, 48 h
# SK-MEL-2 = experiment: Cytotoxicity against human SK-MEL-2 cells after 48 hrs by SRB assay; details: SK-MEL-2, 48 h
# NCI-H322M = experiment: Cytotoxicity against human NCI-H322M cells after 48 hrs by SRB assay
# [1] = Cytotoxicity against human Hs 578T cells after 48 hrs by SRB assay
# NCI-H226 = experiment: Cytotoxicity against human NCI-H226 cells after 48 hrs by SRB assay; details: NCI-H226, 48 h
# A498 = experiment: Cytotoxicity against human A498 cells after 48 hrs by SRB assay; details: A498, 48 h
# SK-MEL-5 = experiment: Cytotoxicity against human SK-MEL-5 cells after 48 hrs by SRB assay; details: SK-MEL-5, 48 h
# 786-0 = experiment: Cytotoxicity against human 786-0 cells after 48 hrs by SRB assay; details: 786-0, 48 h
# UACC-257 = experiment: Cytotoxicity against human UACC257 cells after 48 hrs by SRB assay; details: UACC-257, 48 h
# CCRF-CEM = experiment: Cytotoxicity against human CCRF-CEM cells after 48 hrs by SRB assay
# TK-10 = experiment: Cytotoxicity against human TK10 cells after 48 hrs by SRB assay; details: TK-10, 48 h
# UO-31 = experiment: Cytotoxicity against human UO31 cells after 48 hrs by SRB assay; details: UO-31, 48 h
# ACHN = experiment: Cytotoxicity against human ACHN cells after 48 hrs by SRB assay
# COLO 205 = experiment: Cytotoxicity against human COLO205 cells after 48 hrs by SRB assay; details: COLO 205, 48 h; summary of the method: as §1
# HCT-15 = experiment: Cytotoxicity against human HCT15 cells after 48 hrs by SRB assay; details: HCT-15, 48 h
# MDA-MB-435 = experiment: Cytotoxicity against human MDA-MB-435 cells after 48 hrs by SRB assay; details: MDA-MB-435, 48 h
# OVCAR-5 = experiment: Cytotoxicity against human OVCAR5 cells after 48 hrs by SRB assay; details: OVCAR-5, 48 h
# SF-295 = experiment: Cytotoxicity against human SF295 cells after 48 hrs by SRB assay; details: SF-295, 48 h
# NCI-H522 = experiment: Cytotoxicity against human NCI-H522 cells after 48 hrs by SRB assay; details: NCI-H522, 48 h
# PC-3 = experiment: Cytotoxicity against human PC3 cells after 48 hrs by SRB assay; details: PC-3, 48 h; summary of the method: as §1
# NCI-H460 = experiment: Cytotoxicity against human NCI-H460 cells after 48 hrs by SRB assay; details: NCI-H460, 48 h
# LOX IMVI = experiment: Cytotoxicity against human LOXIMVI cells after 48 hrs by SRB assay
# OVCAR-8 = experiment: Cytotoxicity against human OVCAR8 cells after 48 hrs by SRB assay; details: OVCAR-8, 48 h
# OVCAR-3 = experiment: Cytotoxicity against human OVCAR-3 cells after 48 hrs by SRB assay; details: OVCAR-3, 48 h
# HCC 2998 = experiment: Cytotoxicity against human HCC2998 cells after 48 hrs by SRB assay; details: HCC 2998, 48 h
# NCI/ADR-RES = experiment: Cytotoxicity against human NCI/ADR-RES cells after 48 hrs by SRB assay
# BT-549 = experiment: Cytotoxicity against human BT549 cells after 48 hrs by SRB assay; details: BT-549, 48 h
# SN12C = experiment: Cytotoxicity against human SN12C cells after 48 hrs by SRB assay
# HOP-62 = experiment: Cytotoxicity against human HOP62 cells after 48 hrs by SRB assay; details: HOP-62, 48 h; summary of the method: as §1
# A549 = experiment: Cytotoxicity against human A549 cells after 48 hrs by SRB assay; details: A549, 48 h; summary of the method: as §1
# SW-620 = experiment: Cytotoxicity against human SW620 cells after 48 hrs by SRB assay; details: SW-620, 48 h
# SF-268 = experiment: Cytotoxicity against human SF268 cells after 48 hrs by SRB assay; details: SF-268, 48 h
# HCT-116 = experiment: Cytotoxicity against human HCT116 cells after 48 hrs by SRB assay; details: HCT-116, 48 h
# UACC-62 = experiment: Cytotoxicity against human UACC62 cells after 48 hrs by SRB assay; details: UACC-62, 48 h
# K562 = experiment: Cytotoxicity against human K562 cells after 48 hrs by SRB assay; details: K562, 48 h
# SNB-19 = experiment: Cytotoxicity against human SNB19 cells after 48 hrs by SRB assay; details: SNB-19, 48 h
# SK-OV-3 = experiment: Cytotoxicity against human SKOV3 cells after 48 hrs by SRB assay; details: SK-OV-3, 48 h
# T47D = experiment: Cytotoxicity against human T47D cells after 48 hrs by SRB assay
# DU-145 = experiment: Cytotoxicity against human DU145 cells after 48 hrs by SRB assay; details: DU-145, 48 h
# MDA-MB-231 = experiment: Cytotoxicity against human MDA-MB-231 cells after 48 hrs by SRB assay; details: MDA-MB-231, 48 h
# IGROV-1 = experiment: Cytotoxicity against human IGROV1 cells after 48 hrs by SRB assay; details: IGROV-1, 48 h
# SF-539 = experiment: Cytotoxicity against human SF539 cells after 48 hrs by SRB assay; details: SF-539, 48 h
# Malme-3M = experiment: Cytotoxicity against human MALME-3M cells after 48 hrs by SRB assay
# MDA-MB-468 = experiment: Cytotoxicity against human MDA-MB-468 cells after 48 hrs by SRB assay; details: MDA-MB-468, 48 h
smiles,measurement,setting,value
COc1cc(/C=C/C(=O)N2CCN(C(=O)c3cc(OC)c(OC)c(OC)c3)CC2)ccc1OCCCOc1cc2c(cc1OC)C(=O)N1CCC[C@H]1C=N2,GI50,HT-29,260 nM
same,GI50,NCI-H23,260 nM
same,GI50,RXF 393,540 nM
same,GI50,OVCAR-4,1070 nM
same,GI50,MCF7,80 nM
same,GI50,MOLT-4,230 nM
same,GI50,EKVX,720 nM
same,GI50,KM12,210 nM
same,GI50,SK-MEL-28,200 nM
same,GI50,M14,320 nM
same,GI50,HL-60(TB),180 nM
same,GI50,SNB-75,210 nM
same,GI50,HOP-92,490 nM
same,GI50,SR,280 nM
same,GI50,CAKI-1,2110 nM
same,GI50,U-251,180 nM
same,GI50,SK-MEL-2,260 nM
same,GI50,NCI-H322M,340 nM
same,GI50,[1],230 nM
same,GI50,NCI-H226,310 nM
same,GI50,A498,190 nM
same,GI50,SK-MEL-5,190 nM
same,GI50,786-0,270 nM
same,GI50,UACC-257,350 nM
same,GI50,CCRF-CEM,80 nM
same,GI50,TK-10,290 nM
same,GI50,UO-31,2590 nM
same,GI50,ACHN,2540 nM
same,GI50,COLO 205,190 nM
same,GI50,HCT-15,2980 nM
same,GI50,MDA-MB-435,180 nM
same,GI50,OVCAR-5,290 nM
same,GI50,SF-295,310 nM
same,GI50,NCI-H522,60 nM
same,GI50,PC-3,730 nM
same,GI50,NCI-H460,240 nM
same,GI50,LOX IMVI,240 nM
same,GI50,OVCAR-8,450 nM
same,GI50,OVCAR-3,210 nM
same,GI50,HCC 2998,240 nM
same,GI50,NCI/ADR-RES,8910 nM
same,GI50,BT-549,150 nM
same,GI50,SN12C,270 nM
same,GI50,HOP-62,230 nM
same,GI50,A549,1890 nM
same,GI50,SW-620,170 nM
same,GI50,SF-268,240 nM
same,GI50,HCT-116,170 nM
same,GI50,UACC-62,160 nM
same,GI50,K562,690 nM
same,GI50,SNB-19,380 nM
same,GI50,SK-OV-3,610 nM
same,GI50,T47D,230 nM
same,GI50,DU-145,330 nM
same,GI50,MDA-MB-231,230 nM
same,GI50,IGROV-1,240 nM
same,GI50,SF-539,240 nM
same,GI50,Malme-3M,170 nM
same,GI50,MDA-MB-468,70 nM
